In the library only some 2.2% were active in any assay of this set; here they are far more common.
PHOSPHO1 inh = PubChem AID 1565 | Phosphoethanolamine/phosphocholine phosphatase (Homo sapiens), Q8TCT1 | recombinant PHOSPHO1, absorbance phosphatase assay | inhibition, % at 13.3 µM | actives 1.1% (n = 290,000); in the data active means inhibition above about 60%
Target sequence (Q8TCT1 whole entry, looked up): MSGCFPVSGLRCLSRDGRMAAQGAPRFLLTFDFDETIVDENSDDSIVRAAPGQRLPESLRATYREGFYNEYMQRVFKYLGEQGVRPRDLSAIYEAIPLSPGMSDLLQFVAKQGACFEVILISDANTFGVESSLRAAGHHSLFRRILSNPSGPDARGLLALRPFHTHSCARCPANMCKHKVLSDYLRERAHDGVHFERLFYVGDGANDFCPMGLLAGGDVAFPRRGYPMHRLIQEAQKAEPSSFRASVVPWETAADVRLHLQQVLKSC
IMP-1 inhibitor = IMP-1 metallo-beta-lactamase inhibitors, primary screen, biochemical, epi-absorbance readout, Pseudomonas aeruginosa enzyme; actives 0.45% (n = 290,000); purified IMP-1, nitrocefin hydrolysis, epi-absorbance fluorescence; AID 1556, 2009; inhibition, % at 5.6 µM;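 active means inhibition above the mean plus 3 SD of all compounds in the same screening run, cut at about 4.5% in these data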
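system = purified recombinant IMP-1 beta-lactamase | amount = 0.2 nM IMP-1, as dispensed | medium = HEPES buffer pH 7.1 with ZnSO4 and Brij 35 | times = 25 °C, 15 min preincubation, 25 min reaction | detection = plate fluorescence quenching by hydrolysis product, ex 480/em 530 nm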
CR mimetic SO = reduction of superoxide in aged yeast, primary screen, HTS | S. cerevisiae aged cells, superoxide DHE fluorescence; hits give low values | superoxide response (% of plate mean), % at 10 µM | actives 0.18% (n = 330,000) | AID 2690, 2010;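 active means superoxide response under a set limit, about three screen SD below normal, cut at about 65% in these data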;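 further: yeast aged for seven days with compound at 30 °C before DHE staining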
VIM-2 inhibitor = VIM-2 metallo-beta-lactamase inhibitors, primary screen, biochemical, epi-absorbance readout, Pseudomonas aeruginosa enzyme; purified VIM-2, nitrocefin hydrolysis, epi-absorbance fluorescence; inhibition, % at 5.6 µM; actives 0.89% (n = 290,000);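 active means inhibition above the mean of all tested compounds plus 3 SD, cutoff set per screening run, cut at about 7.5% in these data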;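 further: red hydrolysis product quenches plate fluorescence so inhibitors raise well fluorescence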
PvdQ acylase = P. aeruginosa PvdQ acylase inhibitors, primary screen, biochemical, fluorescence, plate reader and imaging, single point. purified PvdQ acylase. AID 488965, 2010. inhibition, % at 10 µM. PvdQ acylase [Pseudomonas aeruginosa LESB58]. actives 0.063% (n = 340,000); in the data active means inhibition above about 30%, passing the limit was not always enough
A number is an active result; 0 = inactive; - = not tested or not shown.

SMILES | PHOSPHO1 inh | IMP-1 inhibitor | CR mimetic SO | VIM-2 inhibitor | PvdQ acylase
CCOc1ccc2ccccc2c1/C=N/NC(=O)CNC(=O)c1ccccc1F | 0 | 0 | 0 | 0 | 0
CCCc1cc(=O)[nH]c(SCC(=O)N2c3ccccc3CC2C)n1 (configuration not stated) | - | - | 0 | - | 0
COc1ccc(-c2cc(C(=O)O)c3c(C)nn(-c4ccccn4)c3n2)cc1 | 0 | 0 | 0 | 0 | -
Cc1cc(=O)oc2cc(OCC(=O)NC3CCN(Cc4ccccc4)CC3)ccc12 | 0 | 0 | 0 | 0 | 0
CC(C)C(=O)N(c1ccc2oc(=O)sc2c1)S(=O)(=O)c1ccccc1 | 92 | 0 | 0 | 0 | 0
COc1ccc(C2CC(c3ccc(Cl)cc3Cl)n3nc(N)nc3N2)cc1 (configuration not stated) | 0 | 0 | 0 | 0 | 0
COc1ccc(/C=C2\N=C3CCCCCN3C2=O)cc1OC | 0 | 0 | 0 | 0 | 0
CC1(C)Oc2ccc(C(=O)NNC(=O)Nc3ccccc3)cc2NC1=O | 0 | 0 | 0 | 0 | 0
CC(C)CNC(=O)COC(=O)c1c2c(nc3ccccc13)/C(=C/c1cccs1)CC2 | 0 | 6.7 | 0 | 0 | 0
COc1cccc(/C=N/NC(=O)c2cc3cc([N+](=O)[O-])ccc3s2)c1O | 83.2 | 0 | 0 | 0 | 0
COc1ccc(CCNC(=O)c2cccc(S(=O)(=O)N3CCc4ccccc4C3)c2)cc1 | - | - | 0 | - | 44
CCCCN(C(=O)c1cccc2c(=O)c(C)c(-c3ccccc3)oc12)c1ccccc1 | 0 | 0 | - | 0 | 0
Cc1ccc(C2C3=C(CCCC3=O)Nc3[nH]c(=S)[nH]c(=O)c32)cc1 (configuration not stated) | 102 | 0 | 0 | 0 | 0
Nc1nc(Nc2ccccc2F)nc(NCCO)c1[N+](=O)[O-] | 0 | 0 | 0 | 0 | -
CC1=C(C(=O)Nc2cccnc2)C(c2cccnc2)n2nc(-c3cccs3)nc2N1 (configuration not stated) | 62.3 | 0 | 0 | 0 | 0
CCCC[n+]1ccn(-c2nc3ccccc3nc2[N-]S(=O)(=O)c2ccccc2)c1 | 0 | 0 | 0 | 0 | 0
Cc1cc(/C([O-])=C(/C(=S)Nc2ccc(F)cc2)[n+]2ccccc2)c(C)n1-c1ccc(F)cc1 | 95.7 | 0 | 0 | 0 | 0
S=c1[nH]nc(CSCc2ccccc2Cl)n1-c1ccccc1 | 105 | 0 | 0 | 0 | 0
N#CCc1ccc(OC(=O)c2ccncc2)cc1 | - | - | 0 | - | 0
O=C(Cn1c(=O)oc2cc(S(=O)(=O)N3CCCC3)ccc21)NCc1ccc(F)cc1 | 0 | 0 | 0 | 7.9 | 0
COc1ccc(C/C(N)=N/OC(=O)CCc2ccccc2)cc1 | 0 | 0 | 0 | 0 | 0
COc1ccc(CC(=O)NCC2CCCN(Cc3cccc(SC)c3)C2)cc1 (configuration not stated) | 61 | 0 | 0 | 0 | 0
Cc1nc(N(C)Cc2ccccc2)c2nnn(Cc3ccccc3)c2n1 | 0 | 0 | 0 | 0 | 0
O=C(Cn1c(SCc2ccccc2)nc2ccccc21)N1CCOCC1 | 62.3 | 0 | 0 | 0 | 0
CCc1ccc(NC(=S)Nc2ccc(S(=O)(=O)Nc3ncccn3)cc2)cc1 | 0 | 0 | 0 | 0 | 0
SMILES | PHOSPHO1 inh | IMP-1 inhibitor | CR mimetic SO | VIM-2 inhibitor | PvdQ acylase
CCCCn1c(N)c(N(CC(C)C)C(=O)CN2C(=O)NC3(CCC(C(C)(C)CC)CC3)C2=O)c(=O)[nH]c1=O (configuration not stated) | - | - | - | - | 0
CCC(CC)NC(=O)c1ccc(NS(=O)(=O)c2ccc3[nH]c(=O)[nH]c3c2)cc1 | 0 | 0 | 0 | 0 | 0
CC(C)(C)c1nc(Sc2ccc([N+](=O)[O-])cn2)n[nH]1 | 0 | 0 | 0 | 0 | 0
c1ccc2c(N3CCCCC3)nc(N3CCCC3)nc2c1 | 0 | 0 | 0 | 10.8 | 0
CCCN1CCc2c(sc(NC(=O)Cc3ccc(F)cc3)c2C(N)=O)C1 | 0 | 0 | 0 | 0 | 0
CCC(Sc1ccc2nnc(-c3ccc(OC)c(OC)c3)n2n1)C(=O)O (configuration not stated) | 60.0 | 0 | 0 | 0 | 0
O=C(CCN1C(=O)/C(=C\C=C\c2ccccc2)SC1=S)Nc1cccc(C(=O)O)c1 | 0 | 0 | 0 | 0 | 0
CCOC(=O)C1CCCN(Cc2cccs2)C1 (configuration not stated) | 73.4 | 0 | 0 | 0 | 0
COc1ccc(-c2nnc(-c3cccnc3)o2)cc1OC | 0 | 0 | 0 | 0 | 0
CC1Cc2ccccc2N1C(=O)COC(=O)c1ccc(Cl)c(S(=O)(=O)N2CCOCC2)c1 (configuration not stated) | - | - | 0 | - | 0
CN(C)c1ccc(C2C=C(c3ccc(Cl)cc3OC(F)F)Nc3ncnn32)cc1 (configuration not stated) | 66.7 | - | 0 | - | 0
CC1(C)CC(=O)C2=C(C1)Nc1[nH]c(=S)[nH]c(=O)c1C2c1ccccc1 (configuration not stated) | 96 | 0 | 0 | 0 | 0
COc1ccc(N2CCc3c(C)nc4c(OC)cccc4c32)cc1 | 0 | 0 | 0 | 12.1 | 0

Assay outcomes: PubChem, several laboratories
